Data: ChEMBL document CHEMBL4359879, “Synthesis and evaluation of 2-carboxy indole derivatives as potent and selective anti-leukemic agents” (Eur J Med Chem, 2019)
Activity calls are given as the source filed them. The calls are words filed in the database; no cut-off is given here.

Tests used:
Assay type in all cases: functional, cell-based
[1] = system: CCRF-CEM; assay: Antiproliferative activity against human CEM cells incubated for 48 hrs by MTT assay
In short: (§1)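 Cells grown in RPMI-1640 with 10% FBS, penicillin/streptomycin, 37 °C, 5% CO2. After 48 h of exposure to a dilution series, MTT was added (0.5 mg/ml final) for 4 h. Formazan was dissolved overnight in acidic SDS (10% SDS, 0.01 mol/L HCl) and absorbance read at 570 and 620 nm. Survival was expressed relative to controls, and EC50 was fitted from dose-response curves.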

[2] = system: RS4-11; assay: Antiproliferative activity against human RS4:11 cells incubated for 48 hrs by MTT assay; settings: RS4-11, 48 h; in short: as §1
[3] = system: HL-60; assay: Induction of differentiation in human HL60 cells assessed as increase in CD14 positive cells at 100 nM incubated for 48 hrs by 7-AAD staining-based flow cytometric analysis
In short: (§2)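 Vitamin D3 at 100 nM and ATRA at 2 μM served as positive controls. Stained with APC anti-CD11b and PE anti-CD14 for 30 min at 4 °C, then 7-AAD.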

[4] = system: HL-60; assay: Induction of differentiation in human HL60 cells assessed as increase in CD11b positive cells at 2 uM incubated for 48 hrs by 7-AAD staining-based flow cytometric analysis; in short: as §2

Row | Structure (SMILES) | EC50 [1] [µM] | EC50 [2] [µM] | Activity [3] | Activity [4]
1 | COC(=O)c1[nH]c2cc(OC)ccc2c1-c1ccc(F)cc1 | 10 | 85.6 |  | 
2 | COC(=O)c1[nH]c2cc(C(F)(F)F)ccc2c1-c1ccccc1 | > 100 | > 100 |  | 
3 | COC(=O)c1[nH]c2cc(OC)ccc2c1C1CCCCC1 | 80.2 | > 100 |  | 
4 | COc1ccc2c(-c3ccc(C(F)(F)F)cc3)c(C(=O)O)[nH]c2c1 | 19.8 | 24.4 |  | 
5 | C=C1/C(=C\C=C2/CCC[C@]3(C)[C@@H]([C@H](C)CCCC(C)(C)O)CC[C@@H]23)C[C@@H](O)C[C@@H]1O |  |  | Active | 
6 | COC(=O)c1[nH]c2cc(OC)ccc2c1C | > 100 | > 100 |  | 
7 | COC(=O)c1[nH]c2cc(O)ccc2c1-c1ccc(C(F)(F)F)cc1 | 9.9 | 10.3 |  | 
8 | COC(=O)c1c(-c2ccc(C(F)(F)F)cc2)c2ccc(OC)cc2n1O | 0.39 | 0.3 |  | 
9 | COC(=O)c1[nH]c2cc(OC)ccc2c1CC(C)C | 16.6 | 37.8 |  | 
10 | COC(=O)c1[nH]c2cc(OC)ccc2c1C(=O)OC | > 100 | > 100 |  | 
11 | CCc1c(C(=O)OC)[nH]c2cc(OC)ccc12 | > 100 | > 100 |  | 
12 | COC(=O)c1[nH]c2ccccc2c1-c1ccc(C(F)(F)F)cc1 | > 100 | > 100 |  | 
13 | COC(=O)c1c(-c2ccc(C(F)(F)F)cc2)c2ccc(OC)cc2n1C | > 100 | > 100 |  | 
14 | CCOC(=O)c1[nH]c2cc(OC)ccc2c1-c1ccc(C(F)(F)F)cc1 | > 100 | > 100 |  | 
15 | COC(=O)c1[nH]c2ccccc2c1-c1ccccc1 | 35.8 | 95.2 |  | 
16 | COC(=O)c1[nH]c2cc(OC)ccc2c1-c1ccc(Br)cc1 | 0.33 | 0.2 |  | 

Row | Structure (SMILES) | EC50 [1] [µM] | EC50 [2] [µM] | Activity [3] | Activity [4]
17 | COC(=O)c1[nH]c2cc(OC)ccc2c1-c1ccccc1OC | 1.9 | 10.5 |  | 
18 | COC(=O)c1c(-c2ccc(C(F)(F)F)cc2)c2ccc(OC)cc2n1Cc1ccccc1 | > 100 | > 100 |  | 
19 | COC(=O)c1[nH]c2ccc(OC)cc2c1-c1ccc(C(F)(F)F)cc1 | > 100 | > 100 |  | 
20 | COC(=O)c1[nH]c2cc(OC)ccc2c1C(C)C | > 100 | 81.5 |  | 
21 | COc1ccc2c(-c3ccc(C(F)(F)F)cc3)c(C(=O)N3CCOCC3)[nH]c2c1 | 29.7 | 47.6 |  | 
22 | COC(=O)c1[nH]c2ccccc2c1-c1ccc(F)cc1 | > 100 | > 100 |  | 
23 | CC1=C(/C=C/C(C)=C/C=C/C(C)=C/C(=O)O)C(C)(C)CCC1 |  |  |  | Active
24 | COC(=O)c1[nH]c2cc(OC)ccc2c1Cc1ccccc1 | 8.7 | 61.6 |  | 
25 | COC(=O)c1[nH]c2ccccc2c1-c1ccc(OC)cc1 | > 100 | > 100 |  | 
26 | COC(=O)c1[nH]c2cc(C(F)(F)F)ccc2c1-c1ccc(C(F)(F)F)cc1 | > 100 | > 100 |  | 
27 | COC(=O)c1[nH]c2cc(C(F)(F)F)ccc2c1-c1ccc(OC)cc1 | > 100 | > 100 |  | 
28 | COC(=O)c1[nH]c2cc(OC)ccc2c1-c1ccc(Cl)c(Cl)c1 | 0.58 | 3.8 |  | 
29 | COc1ccc2c(-c3ccc(C(F)(F)F)cc3)c(C(=O)OC(C)(C)C)[nH]c2c1 | > 100 | > 100 |  | 
30 | COC(=O)Cc1c(C(=O)OC)[nH]c2cc(OC)ccc12 | > 100 | > 100 |  | 
31 | COc1ccc2c(-c3ccc(C(F)(F)F)cc3)c(C(=O)N[C@@H](Cc3ccccc3)C(=O)O)[nH]c2c1 | 52 | 43.1 |  | 
